Screening results: PubChem, Sanford-Burnham Center for Chemical Genomics
PPC-1+TRAIL kill: kills PPC-1 cancer cells in the presence of TRAIL. PPC-1 cells + TRAIL, ATPLite viability luminescence. cell killing (% activity), % at 4 µM or 5 µM. 0.41% of 220,000 active;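 active = cell killing above 50% in the first pass at 4 µM, then a duplicate retest at 5 µM averaging 50% or more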;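 also: plate controls were cells with TRAIL plus DMSO for no effect and medium-only wells lacking cells for full effect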
FLuc inhib CS: counter-screen for luciferase assay inhibitors: firefly luciferase inhibition. inhibition, % at 10 µM. 1.5% of 200,000 active. ATPLite firefly luciferase biochemical luminescence, 10 min. P08659;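 active = inhibition above about 50% when tested at 10 µM, limit read from the data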
Target sequence (P08659 whole entry, looked up): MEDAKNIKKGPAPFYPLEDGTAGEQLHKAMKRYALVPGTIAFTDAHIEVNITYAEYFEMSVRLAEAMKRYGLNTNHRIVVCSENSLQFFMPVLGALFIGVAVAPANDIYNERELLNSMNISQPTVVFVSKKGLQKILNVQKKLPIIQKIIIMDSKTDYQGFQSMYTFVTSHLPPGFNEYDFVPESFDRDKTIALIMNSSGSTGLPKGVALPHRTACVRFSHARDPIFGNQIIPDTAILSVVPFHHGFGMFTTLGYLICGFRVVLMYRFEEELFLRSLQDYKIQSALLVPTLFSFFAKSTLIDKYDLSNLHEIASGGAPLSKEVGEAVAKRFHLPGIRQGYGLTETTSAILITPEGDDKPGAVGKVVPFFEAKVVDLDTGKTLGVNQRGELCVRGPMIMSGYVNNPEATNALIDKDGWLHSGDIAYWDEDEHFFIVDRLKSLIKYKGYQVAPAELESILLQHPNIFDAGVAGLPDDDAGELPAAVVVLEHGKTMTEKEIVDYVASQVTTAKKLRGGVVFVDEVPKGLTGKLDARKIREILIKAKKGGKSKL
FLuc stim CS: affects firefly luciferase, flagging false hits in luciferase stimulation screens. P08659. ATPlite luciferase biochemical, luminescence, 10 min; 0 = ATP-free wells, 1 = DMSO control. activation factor at 10 µM. 200,000 tested, under 10 active. AID 1027;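 active = luciferase activation factor, scaled between plate controls, of at least 2 with compound at 10 µM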
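Material: Luciferase/luciferin reagent mix | Doses: Test compounds dosed from 2 mM stocks in 100% DMSO | Timing: 10 min incubation after luciferase reagent addition, room temperature | Measured by: Luminescence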
TRAIL sens C8: sensitizes caspase-8 expressing cells to TRAIL; NB7+C8 cells + TRAIL, ATPlite viability luminescence; inhibition (viability loss, TRAIL sensitization), % at 10 µM; 1% of 360,000 active; AID 624354;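 active = compounds causing at least 50% loss of cell viability in the single-dose screen, relative to plate controls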
The depositor's hits bear a star. Most compounds without a hit are left out; they make up all but 1.6% or so of the library.

`COc1ccc(C(=O)COC(=O)c2cccs2)cc1` gave TRAIL sens C8 -4.
CCOc1ccc(C(=O)Nc2ccc3[nH]ncc3c2)cc1 was read as TRAIL sens C8 72*.
Screening COc1cccc(/C=N/NC(=O)c2cc3c(OC)cccc3[nH]2)c1O returned PPC-1+TRAIL kill 46, FLuc inhib CS 0, FLuc stim CS 1 and TRAIL sens C8 53*.
`COc1ccc(C(=O)Nc2nnc(SCC(=O)NCc3ccco3)s2)c(OC)c1` gave TRAIL sens C8 59*.
For COc1cccc(C=NNc2nnc(NN=Cc3cccc(OC)c3OC)c3ccccc23)c1OC the results were TRAIL sens C8 80*.
CC(C)(C)c1ccc(C(=O)Nc2cnccn2)cc1 was read as PPC-1+TRAIL kill -16, FLuc inhib CS 86*, FLuc stim CS 0.1 and TRAIL sens C8 75*.
Screening Cc1ccc(/C=C/C(=O)c2nc3ccccc3[nH]2)cc1 returned PPC-1+TRAIL kill 15, FLuc inhib CS 94*, FLuc stim CS 0.1 and TRAIL sens C8 46.
For O=C(Nc1ccc2[nH]ccc2c1)c1cccs1 the results were PPC-1+TRAIL kill 42 and TRAIL sens C8 63*.
`Cc1cccc(-c2noc(CCCC(=O)N3CCOCC3)n2)c1` gave PPC-1+TRAIL kill 17, FLuc inhib CS -5, FLuc stim CS 1 and TRAIL sens C8 1.
Screening O[C@@H](c1cc(C(F)(F)F)nc2c(C(F)(F)F)cccc12)[C@H]1CCCCN1 returned TRAIL sens C8 22.
For Cc1ccc(C(=O)c2coc3c2C(=O)C(=O)c2ccccc2-3)cc1 the results were PPC-1+TRAIL kill -8, FLuc inhib CS -2, FLuc stim CS 1 and TRAIL sens C8 -5.
`CCC(=O)Nc1ccc(C(=O)Cn2ncc(Cl)c(Cl)c2=O)cc1` gave PPC-1+TRAIL kill 11 and TRAIL sens C8 94*.
`Cc1ccc(-c2noc(CCC(=O)NC3CC3)n2)cc1` gave TRAIL sens C8 -12.
Screening Cc1ccc(C(=O)NNC(=S)Nc2cccc3ccccc23)s1 returned PPC-1+TRAIL kill 29, FLuc inhib CS 58*, FLuc stim CS 0.4 and TRAIL sens C8 7.
`COC(=O)[C@]1(C)CCC[C@@]2(C)C3CC[C@@]4(C)C[C@]3(CCC21)CC(=O)N4` (some centres undefined) gave TRAIL sens C8 -6.
CC1=CC2C(C(O)CC3(C)C2CC(C)C32OCOC23COCO3)C2(C)C/C(=C\O)C(=O)C=C12 (centres undefined) was read as TRAIL sens C8 94*.
CC(C)C(=O)Nc1nc2cc3c(cc2s1)OCCO3 was read as PPC-1+TRAIL kill 29 and TRAIL sens C8 30.
Screening O=C(Cc1ccc(Br)cc1)OCC(=O)c1ccc[nH]1 returned TRAIL sens C8 -23.
`O=C(Nc1ccc2c(c1)OCCO2)c1ccc(Br)s1` gave PPC-1+TRAIL kill 60*, FLuc inhib CS 86*, FLuc stim CS 0.1 and TRAIL sens C8 74*.
`CCCCc1nnc(NC(=O)C(C)Sc2nc(O)c(Cc3ccccc3)c(=O)[nH]2)s1` (centres undefined) gave PPC-1+TRAIL kill 14, FLuc inhib CS -6, FLuc stim CS 1.1 and TRAIL sens C8 0.
For O=C1C(=Cc2cccs2)Oc2ccccc21 the results were TRAIL sens C8 -12.
`C=CCOc1ccc2c(OC)c3ccoc3nc2c1OC` gave PPC-1+TRAIL kill 34, FLuc inhib CS 54*, FLuc stim CS 0.5 and TRAIL sens C8 46.
For Cc1ccccc1C(=O)O/N=C(\N)c1cccc([N+](=O)[O-])c1 the results were PPC-1+TRAIL kill 36, FLuc inhib CS 91*, FLuc stim CS 0.1 and TRAIL sens C8 74*.
Nc1c(N(C(=O)Nc2ccc(Cl)c(Cl)c2)C2CCCC2)c(=O)[nH]c(=O)n1Cc1ccccc1 was read as PPC-1+TRAIL kill 1, FLuc inhib CS -6, FLuc stim CS 1.1 and TRAIL sens C8 63*.
CCc1ccccc1NC(=O)NCc1cccnc1 was read as TRAIL sens C8 -13.
Screening CSc1cccc(NC(=O)c2cnn3ccccc23)c1 returned PPC-1+TRAIL kill 4 and TRAIL sens C8 4.
Screening O=C(Nc1ccccc1NC(=O)c1csnn1)c1csnn1 returned PPC-1+TRAIL kill -14, FLuc inhib CS 4, FLuc stim CS 1 and TRAIL sens C8 -1.
`COc1ccccc1NC(=O)CSc1nnnn1-c1ccc(F)cc1` gave TRAIL sens C8 6.
`C=C1C(=O)C23CCC4C(C)(C(=O)OC)CCCC4(C)C2CCC1(O)C3` (centres undefined) gave TRAIL sens C8 89*.
`CC1=CC(=C2C(=O)c3ccccc3C2=O)C=C(C)N1Cc1ccco1` gave PPC-1+TRAIL kill -16, FLuc inhib CS 38, FLuc stim CS 0.6 and TRAIL sens C8 35.
`Cc1cc(C(=O)Cn2ncc(Cl)c(Cl)c2=O)c(C)n1CC(F)(F)F` gave PPC-1+TRAIL kill 14, FLuc inhib CS 3, FLuc stim CS 1 and TRAIL sens C8 -3.
`COc1ccc(C(=O)Nc2ccc3[nH]ccc3c2)cc1` gave TRAIL sens C8 93*.
For Oc1ccc(-c2csc(-c3cccnc3)n2)c(O)c1 the results were PPC-1+TRAIL kill 1, FLuc inhib CS 53*, FLuc stim CS 0.5 and TRAIL sens C8 24.
COc1ccc(NC(=O)NCc2ccccn2)c(OC)c1 was read as TRAIL sens C8 -5.
Oc1ccccc1-c1n[nH]c(-c2ccccc2O)n1 was read as TRAIL sens C8 60*.
COc1cccc(/C=N/Nc2nc3ccccc3n3cnnc23)c1 was read as PPC-1+TRAIL kill 19, FLuc inhib CS -9, FLuc stim CS 1.1 and TRAIL sens C8 24.
For Cc1c(C(=O)N(CCO)Cc2ccccc2)oc2c(F)cccc12 the results were TRAIL sens C8 -3.
COc1ccc(CC/C(C)=N\NC(N)=O)cc1 was read as PPC-1+TRAIL kill -5, FLuc inhib CS -6, FLuc stim CS 1.1 and TRAIL sens C8 -10.
`COc1cccc(NC(=O)COc2ccccc2C(N)=O)c1` gave PPC-1+TRAIL kill 50, FLuc inhib CS 68*, FLuc stim CS 0.3 and TRAIL sens C8 40.
Screening CCOC(=O)/C=C/COc1ccccc1[N+](=O)[O-] returned PPC-1+TRAIL kill -4, FLuc inhib CS 30, FLuc stim CS 0.7 and TRAIL sens C8 -14.
`CN(C)S(=O)(=O)c1ccc2nc(NC(=O)c3cccnc3)sc2c1` gave PPC-1+TRAIL kill 27, FLuc inhib CS 55*, FLuc stim CS 0.4 and TRAIL sens C8 21.
O=C(NCC1CCCO1)c1ccc2c3n(nc2c1)-c1ccccc1CO3 (centres undefined) was read as PPC-1+TRAIL kill 42 and TRAIL sens C8 51*.
